A short description of data set [1]: Stability in human plasma assessed as half life. It counts as ADME, cell-free.
Data set [2] is described as follows: Stability in human microsomes assessed as half life. It counts as ADME, Microsome.
Data set [3] is described as follows: Stability in hamster plasma assessed as half life. It counts as ADME, cell-free, Cricetulus griseus. The conditions noted are these: chinese hamster.
Data set [4] in a line: Stability in hamster microsomes assessed as half life. It counts as ADME, Cricetulus griseus, Microsome. The settings on record: chinese hamster.
Data set [5] can be described thus: Drug accumulation in hamster kidney at 10 mg/kg, iv measured upto 24 hrs by LC-MS/MS analysis. The conditions noted are these: chinese hamster, in vivo. It counts as ADME, organism-based, Cricetulus griseus. In outline: (§1)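 Catheterized female hamsters received 10 mg/kg iv at 2 mg/mL. The remdesivir vehicle was 15% cyclodextrin at pH 3–3.5; the test prodrug was given in cyclodextrin or albumin formulation. Two animals per group were sacrificed at 0.5, 1, 4, 7 and 24 h. Tissues were homogenized in 5-fold 70% methanol with internal standard and supernatants analysed by LC-MS against 5–5000 ng/mL standard curves.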

A short description of data set [6]: Prodrug activation in human Calu-3 cells assessed as NUC release at 10 uM measured upto 12 hrs by LC-MS analysis. It counts as cell-based. The conditions noted are these: calu-3, 12 h. In outline: (§2)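 Calu-3 cells (1–5 × 10^5/well) were cultured 12 h, then exposed to 10 μM drug at 37 °C for 2, 6 and 12 h (n = 3). Cells were detached with trypsin-EDTA, pelleted and washed three times with ice-cold PBS. Drug was extracted overnight at −20 °C in ice-cold 70% methanol, and supernatants were analysed by LC-MS.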

The test system of data set [7] is SARS-CoV-2. The experiment in a line: Antiviral activity against SARS-CoV-2 infected in African green monkey Vero E6 cells assessed as reduction in viral titer incubated for 2 days by CellTiter-Glo assay. The settings on record: Severe acute respiratory syndrome coronavirus 2; Vero 76; time 2.0 day. It counts as functional, organism-based. A general note: Cellular ATP, detected with luciferase, serves as a proxy for viable cell number.

Data set [8] in a line: Drug metabolism in hamster lymph node assessed as NTP metabolite formation at 10 mg/kg, iv measured upto 24 hrs by LC-MS/MS analysis. The settings on record: chinese hamster, in vivo. It counts as ADME, organism-based, Cricetulus griseus. An outline of the steps:
(§3)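 Female catheterized hamsters were dosed 10 mg/kg iv at 2 mg/mL; remdesivir was in 15% cyclodextrin at pH 3–3.5 and the prodrug in cyclodextrin or albumin. Two per group were sacrificed at 0.5–24 h. Tissues were homogenized in 70% methanol with internal standard. NTP was measured by ion-pairing LC-MS/MS (dimethylhexylamine/ammonium formate mobile phase), negative-ion MRM, against 10-point 5–5000 ng/mL standards. Exposure was reported as AUC.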

Data set [9] is described as follows: Drug accumulation in hamster liver at 10 mg/kg, iv measured upto 24 hrs by LC-MS/MS analysis. It counts as ADME, organism-based, Cricetulus griseus. The conditions noted are these: chinese hamster, in vivo. In outline:
as §1

The nature of data set [10]: Stability in mouse plasma assessed as half life. It counts as ADME, cell-free.
The test system of data set [11] is SARS-CoV-2. Briefly: Antiviral activity against SARS-CoV-2 delta B.1.617.2 infected in African green monkey Vero E6 cells assessed as protection against virus-induced cytopathic effect incubated for 2 days by CellTiter-Glo assay. It counts as functional, organism-based. The settings on record: Severe acute respiratory syndrome coronavirus 2, delta B.1.617.2, Vero 76, 48 h. (Protection from cytopathic effect is a common read-out in antiviral testing.)

The nature of data set [12]: Drug metabolism in hamster lung assessed as NTP metabolite formation at 10 mg/kg, iv measured upto 24 hrs by LC-MS/MS analysis. The settings on record: chinese hamster, in vivo. It counts as ADME, organism-based, Cricetulus griseus. An outline of the steps: as §3
The nature of data set [13]: Prodrug activation in human Calu-3 cells assessed as ALA release at 10 uM measured upto 12 hrs by LC-MS analysis. It counts as cell-based. The conditions noted are these: calu-3, 12 h. In outline: as §2
The test system of a further data set is Vero 76. The experiment in a line: Cytotoxicity against African green monkey Vero E6 cells at 10 uM. It counts as toxicity, cell-based. The settings on record: chlorocebus sabaeus, vero 76, 10 µM.
Data set [14] deals with SARS-CoV-2. The experiment in a line: Antiviral activity against SARS-CoV-2 gamma P.1 infected in African green monkey Vero E6 cells assessed as protection against virus-induced cytopathic effect incubated for 2 days by CellTiter-Glo assay. It counts as functional, organism-based. The conditions noted are these: Severe acute respiratory syndrome coronavirus 2, gamma P.1, Vero 76, 48 h.

A short description of data set [15]: Stability in mouse microsomes assessed as half life. It counts as ADME, Microsome.
The nature of data set [16]: Prodrug activation in human Calu-3 cells assessed as NTP release at 10 uM measured upto 12 hrs by LC-MS analysis. It counts as cell-based. The conditions noted are these: calu-3, 12 h. An outline of the steps:
as §2

The subject of data set [17] is SARS-CoV-2. The experiment in a line: Antiviral activity against SARS-CoV-2 beta B.1.351 infected in African green monkey Vero E6 cells assessed as protection against virus-induced cytopathic effect incubated for 2 days by CellTiter-Glo assay. It counts as functional, organism-based. The conditions noted are these: Severe acute respiratory syndrome coronavirus 2, beta B.1.351, Vero 76, 48 h.

Data set [18] can be described thus: Drug metabolism in hamster spleen assessed as NTP metabolite formation at 10 mg/kg, iv measured upto 24 hrs by LC-MS/MS analysis. It counts as ADME, organism-based, Cricetulus griseus. The conditions noted are these: chinese hamster, in vivo. An outline of the steps: as §3
Data set [19] has as its system SARS-CoV-2. The experiment in a line: Antiviral activity against SARS-CoV-2 infected in African green monkey Vero E6 cells assessed as protection against virus-induced cytopathic effect incubated for 2 days by CellTiter-Glo assay. The settings on record: Severe acute respiratory syndrome coronavirus 2, Vero 76, 48 h. It counts as functional, organism-based.
Data set [20] in a line: Drug metabolism in hamster blood assessed as NTP metabolite formation at 10 mg/kg, iv measured upto 24 hrs by LC-MS/MS analysis. The conditions noted are these: chinese hamster, in vivo. It counts as ADME, organism-based, Cricetulus griseus. An outline of the steps:
as §3

In data set [21] the test system is SARS-CoV-2. Briefly: Antiviral activity against SARS-CoV-2 alpha B.1.1.7 infected in African green monkey Vero E6 cells assessed as protection against virus-induced cytopathic effect incubated for 2 days by CellTiter-Glo assay. The conditions noted are these: Severe acute respiratory syndrome coronavirus 2, alpha B.1.1.7, Vero 76, 48 h. It counts as functional, organism-based.

This note sets out measurements from ChEMBL document CHEMBL5126630, “Optimization of the Prodrug Moiety of Remdesivir to Improve Lung Exposure/Selectivity and Enhance Anti-SARS-CoV-2 Activity” (J Med Chem, 2022).

Active and inactive are the calls of the source. The rule behind the calls is not given here.

On to `C[C@H](NP(=O)(OC[C@H]1O[C@@](C#N)(c2ccc3c(N)ncnn23)[C@H](O)[C@@H]1O)Oc1cccc2ccccc12)C(=O)OCc1ccccc1` (stereo not given in full), for which the half-life – broadly, how long it takes for the measured level to halve – came out at 52.4 min in data set [1], 1.05 min in data set [2], 55.8 min in data set [3] and 0.46 min in [4].

As to `CCCCC/C=C\C/C=C\CCCCCCCCOC(=O)[C@H](C)NP(=O)(OC[C@H]1O[C@@](C#N)(c2ccc3c(N)ncnn23)[C@H](O)[C@@H]1O)Oc1ccccc1` (stereo not given in full), the Drug uptake in data set [5] and in [9] was 80% in each case. Also, the Drug metabolism result in [6], in [8], in data set [12], in data set [13], in data set [16] and in data set [18] was “Metabolite_Detected” in each case. Besides, the Drug metabolism entry in data set [20] is “Metabolite_Detected”. Moreover, in the data set on SARS-CoV-2 [7], the outcome was Active. In addition, the half-life in data set [1] turned out to be 192 min; in data set [10], 1.03 min; in [2], 8.33 min; in data set [3], 128 min; in [15] it was 8.65 min; in data set [4], 16.2 min. In addition, the 50% effective concentration (EC50) (in general, the concentration giving half of the maximal effect) with SARS-CoV-2 [11] is 5.6 µM; with SARS-CoV-2 [14] it was 1.7 µM; with SARS-CoV-2 [17], 15.9 µM; in the data set with SARS-CoV-2 [19], 0.4 µM; in the data set on SARS-CoV-2 [21], 2.5 µM. Moreover, the Activity result with Vero 76 was “Non-Toxic”.

In the case of `CCCCCCCCCCCCOC(=O)[C@H](C)NP(=O)(OC[C@H]1O[C@@](C#N)(c2ccc3c(N)ncnn23)[C@H](O)[C@@H]1O)Oc1ccccc1` (stereo not given in full), the half-life in data set [1] turned out to be 47.1 min; in data set [2], 4.29 min; in [3], 71.2 min; in data set [4], 2.72 min.

Take `CCCCCCCCCCCCOC(=O)[C@H](C)NP(=O)(OC[C@H]1O[C@@](C#N)(c2ccc3c(N)ncnn23)[C@H](O)[C@@H]1O)Oc1cccc2ccccc12` (stereo not given in full): the half-life is 154 min in data set [1], 6.11 min in data set [2], 158 min in data set [3] and 3.49 min in data set [4].

As to `CCC(CC)COC(=O)[C@H](C)N[P@](=O)(OC[C@H]1O[C@@](C#N)(c2ccc3c(N)ncnn23)[C@H](O)[C@@H]1O)Oc1ccccc1` [REMDESIVIR], the Drug uptake in [5] and in [9] was 80% throughout. The Drug metabolism result in data set [6], in data set [8], in data set [12], in data set [13], in [16] and in [18] was “Metabolite_Detected” each time. The Drug metabolism result in [20] is recorded as “Metabolite_Detected”. Also, in the data set with SARS-CoV-2 [7], the outcome was Active. In addition, the half-life was 40.7 min in [1], 0.86 min in data set [2], 54.5 min in data set [3] and 0.48 min in data set [4]. The EC50 in the data set with SARS-CoV-2 [11] stood at 9.2 µM; with SARS-CoV-2 [14], 3.7 µM; in the data set on SARS-CoV-2 [17], 32 µM; with SARS-CoV-2 [19], 3.3 µM; in the data set on SARS-CoV-2 [21], 4.7 µM. Besides, in the data set with Vero 76, the Activity result is “Non-Toxic”.

For the compound `CCCCC/C=C\C/C=C\CCCCCCCCOC(=O)[C@H](C)NP(=O)(OC[C@H]1O[C@@](C#N)(c2ccc3c(N)ncnn23)[C@H](O)[C@@H]1O)Oc1cccc2ccccc12` (stereo not given in full), the half-life in [1] was 286 min; in data set [10] it was 3.44 min; in data set [2] it was 19.7 min; in [3] it was 271 min; in data set [15], 13.6 min; in data set [4] it was 61.8 min.
